Activity calls are given as the source filed them. The calls are words filed in the database; no cut-off is given here.

For test [1], the target named is T1, Mu-type opioid receptor (Homo sapiens, UniProt P35372). As to the kind of experiment: Activity at human recombinant mu opioid receptor expressed in CHO cells assessed as stimulation of [35S]GTP-gamma-S binding relative to DAMGO. Format: functional, cell-based. The gist of the method: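 Membranes of CHO cells transfected with recombinant human MOR were assayed for stimulation of [35S]GTPγS binding. Efficacy is expressed against the standard DAMGO. Values are means of five or six experiments.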
T1 sequence (P35372 whole entry): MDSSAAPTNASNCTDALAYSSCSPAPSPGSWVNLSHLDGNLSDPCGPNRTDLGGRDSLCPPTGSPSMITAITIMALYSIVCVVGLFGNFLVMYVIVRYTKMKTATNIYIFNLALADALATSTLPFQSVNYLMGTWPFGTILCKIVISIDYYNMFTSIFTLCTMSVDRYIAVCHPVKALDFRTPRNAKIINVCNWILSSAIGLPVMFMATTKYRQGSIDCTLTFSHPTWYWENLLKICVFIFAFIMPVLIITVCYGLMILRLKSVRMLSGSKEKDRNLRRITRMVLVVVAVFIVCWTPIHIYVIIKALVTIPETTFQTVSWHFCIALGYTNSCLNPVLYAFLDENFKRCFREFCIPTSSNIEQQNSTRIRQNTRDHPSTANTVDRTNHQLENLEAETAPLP
(In general: Binding of GTPγS marks nucleotide exchange on a G protein.)

The target of test [2] is T2, Delta-type opioid receptor (Homo sapiens, UniProt P41143). Kind of test: Activity at human recombinant delta opioid receptor expressed in CHO cells assessed as stimulation of [35S]GTP-gamma-S binding. It counts as functional, cell-based.
T2 sequence (P41143 whole entry): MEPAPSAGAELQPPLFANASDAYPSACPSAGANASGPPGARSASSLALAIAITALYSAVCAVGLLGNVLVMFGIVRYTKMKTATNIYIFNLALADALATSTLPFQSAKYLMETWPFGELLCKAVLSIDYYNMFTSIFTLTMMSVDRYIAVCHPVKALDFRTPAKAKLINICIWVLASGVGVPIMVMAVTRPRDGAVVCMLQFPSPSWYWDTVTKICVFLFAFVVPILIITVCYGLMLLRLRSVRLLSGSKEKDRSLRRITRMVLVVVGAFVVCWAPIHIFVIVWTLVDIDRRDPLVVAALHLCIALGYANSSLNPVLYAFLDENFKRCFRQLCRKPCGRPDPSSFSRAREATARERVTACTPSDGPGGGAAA
Test [3] addresses T1, Mu-type opioid receptor. Kind of test: Displacement of [3H]DAMGO from human recombinant mu opioid receptor expressed in CHO cells. It counts as cell-based. In outline:
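Competition binding used membranes of CHO cells transfected with recombinant human MOR, with [3H]DAMGO as the selective radioligand. Affinity is reported as Ki (nM).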
(In general: Loss of bound radioactivity is the signal in a displacement assay; it reports binding, not function.)

The target of test [4] is T3, Kappa-type opioid receptor (Homo sapiens, UniProt P41145). Kind of test: Displacement of [3H]U-69593 from human recombinant kappa opioid receptor expressed in CHO cells. It counts as cell-based.
T3 sequence (P41145 whole entry): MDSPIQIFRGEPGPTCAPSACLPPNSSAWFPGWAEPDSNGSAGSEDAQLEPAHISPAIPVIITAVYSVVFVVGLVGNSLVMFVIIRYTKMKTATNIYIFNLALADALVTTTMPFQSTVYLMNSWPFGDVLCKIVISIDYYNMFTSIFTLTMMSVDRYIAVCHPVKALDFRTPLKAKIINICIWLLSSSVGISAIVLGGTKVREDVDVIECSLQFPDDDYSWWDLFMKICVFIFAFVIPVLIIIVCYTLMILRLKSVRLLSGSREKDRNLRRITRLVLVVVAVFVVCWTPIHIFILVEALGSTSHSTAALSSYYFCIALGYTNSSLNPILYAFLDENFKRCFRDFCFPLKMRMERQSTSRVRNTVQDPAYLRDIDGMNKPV
Test [5] has as its target T2, Delta-type opioid receptor. As to the kind of experiment: Displacement of [3H]Cl-DPDPE from human recombinant delta opioid receptor expressed in CHO cells. It counts as cell-based.
The target of test [6] is T1, Mu-type opioid receptor. Kind of test: Inhibition of DAMGO-stimulated [35S]GTP-gamma-S binding to mu opioid receptor expressed in C6 cells at 100 nM. Format: functional, cell-based. The gist of the method: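 C6 membranes expressing MOR were preincubated with ligand (100 nM) or vehicle in Tris-HCl buffer for 1 h at 25 °C. They were then centrifuged, resuspended, held at 37 °C to dissociate weakly bound ligand, recentrifuged and washed twice more. Washed membranes (15 µg) were incubated 1 h at 25 °C with increasing DAMGO and buffered [35S]GTPγS, giving DAMGO concentration–effect curves.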

The species entered for test [7] is Cavia porcellus. As to the kind of experiment: Selectivity for guinea pig mu opioid receptor over delta opioid receptor.
Test [8] deals with Opioid receptor (mu and kappa) (Cavia porcellus) (UniProt P41144+P97266). Kind of test: Selectivity for guinea pig mu opioid receptor over kappa opioid receptor. Format: protein assay.
Chain of Opioid receptor (mu and kappa) (Cavia porcellus) (P41144 whole entry, looked up): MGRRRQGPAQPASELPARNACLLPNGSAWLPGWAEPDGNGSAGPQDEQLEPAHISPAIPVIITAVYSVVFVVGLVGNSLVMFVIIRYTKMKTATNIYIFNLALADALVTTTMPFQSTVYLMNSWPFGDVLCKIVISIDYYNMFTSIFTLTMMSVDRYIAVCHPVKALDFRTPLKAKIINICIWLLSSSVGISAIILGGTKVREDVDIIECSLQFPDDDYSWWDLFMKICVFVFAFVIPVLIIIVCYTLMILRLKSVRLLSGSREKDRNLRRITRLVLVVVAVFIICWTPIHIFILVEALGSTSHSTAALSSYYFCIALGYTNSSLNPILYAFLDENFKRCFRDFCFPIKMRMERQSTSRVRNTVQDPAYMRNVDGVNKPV
Chain of Opioid receptor (mu and kappa) (Cavia porcellus) (P97266 whole entry, looked up): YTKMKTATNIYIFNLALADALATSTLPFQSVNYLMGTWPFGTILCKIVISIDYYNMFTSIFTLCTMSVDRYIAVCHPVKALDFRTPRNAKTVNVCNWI
Test [9] concerns the target Mu-type opioid receptor (Cavia porcellus, UniProt P97266). As to the kind of experiment: Displacement of [3H]DAMGO from mu opioid receptor in guinea pig brain homogenate. Format: tissue-based.
In test [10] the target is Kappa-type opioid receptor (Cavia porcellus, UniProt P41144). Kind of test: Displacement of [3H]U-69593 from kappa opioid receptor in guinea pig brain homogenate. It counts as tissue-based.
Chain of Kappa-type opioid receptor (Cavia porcellus, UniProt P41144) (P41144 whole entry): as the sequence (P41144 whole entry, looked up) above
The test system of test [11] is Mus musculus. Kind of test: Agonist activity in mouse tail withdrawal assay at 1 mg/kg relative to morphine. It counts as functional. The gist of the method: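 Antinociception in mice was measured as tail withdrawal from 50 °C water, with a test dose of 1 mg/kg compared against morphine. In a separate arm, the morphine antinociceptive dose–effect curve was determined after 24 h pretreatment to probe delayed MOR antagonism.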

Test [12] deals with T1, Mu-type opioid receptor. As to the kind of experiment: Displacement of [3H]diprenorphine from human mu opioid receptor expressed in C6 cells. Format: cell-based.
The target of test [13] is T3, Kappa-type opioid receptor. As to the kind of experiment: Displacement of [3H]diprenorphine from human recombinant kappa opioid receptor expressed in C6 cells. It counts as cell-based.
The target of test [14] is T2, Delta-type opioid receptor. Kind of test: Displacement of [3H]diprenorphine from human recombinant delta opioid receptor expressed in C6 cells. It counts as cell-based.

Chain of Mu-type opioid receptor (Cavia porcellus, UniProt P97266) (P97266 whole entry): as the sequence (P97266 whole entry, looked up) above

Take `COc1ccc2c3c1O[C@H]1C(=O)CC[C@@]4(NC(=O)/C=C/c5ccc(Cl)cc5)[C@@H](C2)N(CC2CC2)CC[C@]314`: the Activity entry in [1] (filed as antagonist) is “Antagonist”. The concentration for half-maximal inhibition (IC50) (usually the concentration at which inhibition is half-maximal) in test [2] was found to be 7.16 nM.
Regarding `O=C1CC[C@@]2(NC/C=C/Cc3ccc(Cl)cc3)[C@H]3Cc4ccc(O)c5c4[C@@]2(CCN3CC2CC2)[C@H]1O5`, in test [1] (filed as antagonist), the Activity result is “Antagonist”. For the same compound, the IC50 in test [2] stood at 3.35 nM. Moreover, the Ki (in general, a dissociation constant, usually derived from enzyme kinetics or from competition with a known ligand) in [3] turned out to be 1.89 nM; in test [4], 3.72 nM; in test [5], 6.65 nM.
For `COc1ccc2c3c1O[C@H]1C(=O)CC[C@@]4(NC(=O)C/C=C/c5ccc(Cl)cc5)[C@@H](C2)N(CC2CC2)CC[C@]314` the same measures were “Antagonist”, 118 nM, 8.19 nM, 21.5 nM and 104 nM.
For the compound `O=C(/C=C/c1ccc(Cl)cc1)N[C@@]12CCC(=O)[C@@H]3Oc4c(O)ccc5c4[C@@]31CCN(CC1CC1)[C@@H]2C5` [CLOCINNAMOX], the Activity entry in test [1] (filed as antagonist) was “Antagonist”. Moreover, the half-inhibitory concentration (IC50) in test [2] was 0.19 nM. The result in test [6] was Active.
As to `O=C1CC[C@@]2(NCCCCc3ccc(Cl)cc3)[C@H]3Cc4ccc(O)c5c4[C@@]2(CCN3CC2CC2)[C@H]1O5`, the Activity entry in test [1] (filed as antagonist) is “Antagonist”. For the same compound, the IC50 in test [2] came to 0.67 nM. Moreover, the values for the inhibition constant Ki in test [3], in test [4] and in [5] were 0.96 nM, 5.27 nM and 2.18 nM, respectively.
Taken in the same sequence, the figures for `COc1ccc2c3c1O[C@H]1C(=O)CC[C@@]4(NCCCCc5ccc(Cl)cc5)[C@@H](C2)N(CC2CC2)CC[C@]314` were “Antagonist”, 61.1 nM, 2.23 nM, 41.5 nM and 55.9 nM.
Consider `COc1ccc2c3c1O[C@H]1C(=O)CC[C@@]4(O)[C@@H](C2)N(CC2CC2)CC[C@]314`, for which, in test [1] (filed as antagonist), the Activity result was “Antagonist”. Besides, the concentration for half-maximal inhibition (IC50) in [2] worked out at 1000 nM. Moreover, the Ki in test [3] is 85.6 nM; in [4], 128 nM; in test [5], 272 nM.
As for `COc1ccc2c3c1O[C@H]1C(=O)CC[C@@]4(NCCCc5ccc(Cl)cc5)[C@@H](C2)N(CC2CC2)CC[C@]314`, the Ratio Ki in test [7] stood at 53; in [8], 133. The Ki is 0.59 nM in test [9] and 78.6 nM in test [10]. Further, the Activity result in test [1] (filed as antagonist) is “Antagonist”. The IC50 in [2] was determined as 1.66 nM.
As for `COc1ccc2c3c1O[C@H]1C(=O)CC[C@@]4(NCCc5ccc(Cl)cc5)[C@@H](C2)N(CC2CC2)CC[C@]314`, the Efficacy in test [1] came out at 39%. The Activity result in [1] (filed as partial agonist) is “Partial agonist”. Also, the concentration for half-maximal inhibition (IC50) in test [2] was determined as 63 nM. Besides, the Ki in test [3] came out at 1.33 nM; in [4], 13.1 nM; in test [5], 33.8 nM.
Take `COc1ccc2c3c1O[C@H]1C(=O)CC[C@@]4(NC/C=C/c5ccc(Cl)cc5)[C@@H](C2)N(CC2CC2)CC[C@]314`: the Ratio Ki in test [7] was determined as 63.6; in [8], 76.6. The inhibitory constant (Ki) in test [9] was determined as 0.7 nM; in test [10], 53.6 nM.
`O=C(Cc1ccc(Cl)cc1)N[C@@]12CCC(=O)[C@@H]3Oc4c(O)ccc5c4[C@@]31CCN(CC1CC1)[C@@H]2C5`: in test [1], the Efficacy stood at 29%. In addition, the Activity entry in test [1] (filed as partial agonist) was “Partial agonist”; in test [11], 10. Further, the IC50 in test [2] was found to be 2.41 nM. Moreover, the inhibition constant (Ki) is 0.73 nM in test [3], 1 nM in [4] and 1.51 nM in [5].
For `O=C(CCc1ccc(Cl)cc1)N[C@@]12CCC(=O)[C@@H]3Oc4c(O)ccc5c4[C@@]31CCN(CC1CC1)[C@@H]2C5`, the Ratio Ki amounted to 15 in test [7] and 16.2 in test [8]. For the same compound, the Ki turned out to be 0.04 nM in [9] and 0.65 nM in test [10]. In addition, in [1] (filed as antagonist), the Activity entry is “Antagonist”. Further, the IC50 in test [2] came to 0.03 nM.
As to `O=C1CC[C@@]2(NC/C=C/c3ccc(Cl)cc3)[C@H]3Cc4ccc(O)c5c4[C@@]2(CCN3CC2CC2)[C@H]1O5`, the figures for the inhibition constant Ki in test [12], in test [13] and in test [14] were 0.32 nM, 0.91 nM and 0.63 nM, respectively.
On to `COc1ccc2c3c1O[C@H]1C(=O)CC[C@@]4(NC(=O)Cc5ccc(Cl)cc5)[C@@H](C2)N(CC2CC2)CC[C@]314`, for which the Efficacy in test [1] came to 39%. In [1] (filed as partial agonist), the Activity entry was “Partial agonist”. The IC50 in [2] was determined as 88.7 nM. The inhibitory constant (Ki) in [3] stood at 2.64 nM; in test [4] it was 2.59 nM; in test [5] it was 51.9 nM.
Take `COc1ccc2c3c1O[C@H]1C(=O)CC[C@@]4(NC(=O)CCCc5ccc(Cl)cc5)[C@@H](C2)N(CC2CC2)CC[C@]314`: in test [1] (filed as antagonist), the Activity entry was “Antagonist”. In [2], the IC50 is 79.9 nM. Further, the inhibitory constant (Ki) in test [3] amounted to 3.88 nM; in [4], 7.51 nM; in [5], 89.4 nM.
Taken in the same sequence, the figures for `COc1ccc2c3c1O[C@H]1C(=O)CC[C@@]4(NCC/C=C/c5ccc(Cl)cc5)[C@@H](C2)N(CC2CC2)CC[C@]314` were “Antagonist”, 148 nM, 1.15 nM, 33.5 nM and 24.8 nM.
As for `O=C1CC[C@@]2(NCCCc3ccc(Cl)cc3)[C@H]3Cc4ccc(O)c5c4[C@@]2(CCN3CC2CC2)[C@H]1O5`, the Ratio Ki in test [7] is 8.5; in test [8], 14.6. Besides, the Ki in test [9] stood at 0.13 nM; in [10], 1.9 nM. The Activity entry in [1] (filed as antagonist) is “Antagonist”. Also, the half-maximal inhibitory concentration (IC50) in test [2] came to 0.02 nM.
Consider `COc1ccc2c3c1O[C@H]1C(=O)CC[C@@]4(NC/C=C/Cc5ccc(Cl)cc5)[C@@H](C2)N(CC2CC2)CC[C@]314`, for which the Activity entry in [1] (filed as antagonist) was “Antagonist”. Besides, the half-maximal inhibitory concentration (IC50) in [2] was 96.8 nM. The inhibitory constant (Ki) was found to be 6.76 nM in [3], 25.9 nM in test [4] and 94.9 nM in test [5].
For the compound `COc1ccc2c3c1O[C@H]1C(=O)CC[C@@]4(NC(=O)CCc5ccc(Cl)cc5)[C@@H](C2)N(CC2CC2)CC[C@]314`, the Ratio Ki in [7] stood at 21.2; in [8] it was 27.1. Moreover, the inhibitory constant (Ki) in test [9] turned out to be 0.24 nM; in [10], 6.5 nM. The Activity result in test [1] (filed as antagonist) is “Antagonist”. In test [2], the IC50 is 0.76 nM.
As to `O=C1CC[C@@]2(NCCc3ccc(Cl)cc3)[C@H]3Cc4ccc(O)c5c4[C@@]2(CCN3CC2CC2)[C@H]1O5`, in [1], the Efficacy was 34%. For the same compound, the Activity result in test [1] (filed as partial agonist) was “Partial agonist”. For the same compound, the 50% inhibitory concentration (IC50) in [2] came out at 1.59 nM. In addition, the Ki in [3] worked out at 0.86 nM; in test [4] it was 1.53 nM; in test [5] it was 1.91 nM.
For the compound `COc1ccc2c3c1O[C@H]1C(=O)CC[C@@]4(NC(=O)/C=C/Cc5ccc(Cl)cc5)[C@@H](C2)N(CC2CC2)CC[C@]314`, the Activity entry in test [1] (filed as antagonist) was “Antagonist”. Besides, the Ki in test [3] is 8.07 nM; in test [4] it was 25.2 nM; in [5], 242 nM.
For the compound `O=C(C/C=C/c1ccc(Cl)cc1)N[C@@]12CCC(=O)[C@@H]3Oc4c(O)ccc5c4[C@@]31CCN(CC1CC1)[C@@H]2C5`, the Activity entry in test [1] (filed as antagonist) is “Antagonist”. The 50% inhibitory concentration (IC50) in test [2] was determined as 1.7 nM. Besides, the Ki was found to be 1.87 nM in test [3], 4.94 nM in [4] and 3.25 nM in [5].
For `O=C1CC[C@@]2(NCC/C=C/c3ccc(Cl)cc3)[C@H]3Cc4ccc(O)c5c4[C@@]2(CCN3CC2CC2)[C@H]1O5` the same measures were “Antagonist”, 1.17 nM, 1 nM, 3.69 nM and 2.1 nM.
Taken in the same sequence, the figures for `O=C(CCCc1ccc(Cl)cc1)N[C@@]12CCC(=O)[C@@H]3Oc4c(O)ccc5c4[C@@]31CCN(CC1CC1)[C@@H]2C5` were “Antagonist”, 1.37 nM, 1.34 nM, 2.95 nM and 3.85 nM.

The values above are taken from ChEMBL document CHEMBL1137387, “Structural determinants of opioid activity in derivatives of 14-aminomorphinones: effects of changes to the chain linking of the C14-amino group to the aryl ring” (J Med Chem, 2006).
